Screens: PubChem BioAssay, Broad Institute
miR122 inh – miR-122 Renilla sensor signal increase in Huh7, primary screen, miR-122 inhibitor project, cell-based, single point, plate reader | activation (reporter increase), % at 12.5 µM | hit rate 0.3% among 340,000 | AID 602342, 2012 | Huh7 miR-122 Renilla luciferase sensor, 48 h; neutral wells = 0, positive control = 100;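 active = mean replicate activation score at least 90 and every replicate individually at or above 90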;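 note: higher luciferase means less miR-122 activity so hits act as miR-122 inhibitors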
Cneo AK release – Cryptococcus neoformans cell lysis inducers, primary screen, AK release luminescence, single concentration | lysis activity, % at 15 µM | AID 651654, 2012 | hit rate 0.2% among 360,000 | C. neoformans lysis, adenylate kinase release luminescence, 4 h; normalised: neutral wells 0, clomiphene wells 100;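 active = mean lysis activity across replicates of at least 80%, whatever share of replicates individually reach that level; inactive = mean lysis activity below 80%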
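Assay system: C. neoformans cells. Amount: yeast cell density of 5 × 10^6 cells/mL. Technique: AK luminescence. Buffer or medium: YPD. Times: static 4 h at 37 °C with compound, 1 h detection. Dosing: single-point compound dose. Read-out: lysis from increased AK signal.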
Env fusion inh – inhibitors of HIV-1 Env-driven cell-cell fusion, primary screen, HeLa-JRFL effector, CEM21 target cells, luciferase. inhibition, % at 12.3 µM. AID 651610, 2012. hit rate 1.1% among 360,000;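 active = mean replicate inhibition score of at least 50 and every replicate individually at or above 50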;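 note: 0% = plate neutral controls and 100% = maraviroc near 300 nM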
GSIS activator – GLuc luminescence reporter in INS-1E cells, primary screen for activators of glucose-dependent secretion of insulin. INS-1E GLuc reporter insulin secretion, 2-3 h. hit rate 0.61% among 370,000. AID 743287, 2014. activation, % at 16.6 µM;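 active = lowest replicate activation of at least 40%, so every replicate reaches that level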;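 note: 0% = median of neutral control wells and 100% = median of IBMX positive control wells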
rRNA inh HTS – reduced GFP signal of wild-type E. coli, primary screen, bacterial rRNA inhibitor project, GFP/RFP fluorescence, OD600, single point; E. coli WT GFP vs humanized-ribosome RFP mutants, 24 h; stronger effect = lower value; DMSO median 0, no signal -100; GFP signal change (wild-type ribosome), % (no concentration beside the values); hit rate 1.6% among 350,000; AID 720706, 2013;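 active = significant combined selectivity score with lowered wild-type GFP, culture density cut under 30%, mutant RFP and density less affected; inactive = any of these conditions unmet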
CFTR F508del cor – F508del CFTR correction, initial screen, CFBE line, single point; CFBE cells, YFP halide quenching; stimulated with forskolin plus potentiator P3; % fluorescence drop versus neutral controls; activity (quench increase), % at 7.58 µM; hit rate 0.36% among 350,000;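 active = mean added fluorescence quench of at least 8% versus neutral control, with both replicates also reaching 8%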;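 note: cells transiently co-express mutant CFTR-F508del with the halide-sensitive YFP; corrector assay measuring rescue of mutant channel to the surface after 24 h compound exposure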
Numbers without * were called inactive; . = no result given; [ ] = dose if it differs, or a comment. Most compounds without a hit are left out; they make up all but 3.1% or so of the library.

SMILES	miR122 inh	Cneo AK release	Env fusion inh	GSIS activator	rRNA inh HTS	CFTR F508del cor
O=C(NCc1ccccc1)C(c1ccc(-c2ccccc2)cc1)n1c(=O)c(-c2cc3ccccc3[nH]2)nc2ccccc21 (centres undefined)	.	.	-2	14	2	10*
COc1ccc(COC(=O)C2=C(C)NC(=O)NC2c2ccc(OC)cc2)cc1 (centres undefined)	-2	-1	72*	5	5	-1
CCCCc1c(-c2ccccc2OC)ncn1CCc1ccc(OC)cc1	.	.	-7	1	-62	-2
C[C@H]1CN([C@@H](C)CO)C(=O)c2cc(C#Cc3cccc(F)c3)cnc2O[C@H]1CN(C)Cc1ccccn1	-11[16.7 µM]	3	0[16.7 µM]	.	.	3
COc1ccc2c3c(n(C)c2c1)[C@@H](CO)N(C(=O)NC1CCCC1)CC31CN(C)C1	.	.	.	4	2	.
C[C@H]1CN([C@@H](C)CO)C(=O)Cc2cc(NC(=O)Nc3ccc(F)cc3)ccc2O[C@H]1CN(C)C(=O)Nc1ccc2c(c1)OCO2	-6[16.7 µM]	1	7[16.7 µM]	2	0	1
CCN(CC)S(=O)(=O)c1cccc(C(=O)NC(C(=O)NCCc2ccccn2)C(C)C)c1 (centres undefined)	0	2	22	.	7	0
CCCOc1cc(N(CC)CC)ccc1/C=C(/C#N)c1nc2ccc(C)cc2[nH]1	7	-2	.	34	28	34*
COc1cc(-c2cc(-c3ccccc3)nc(SCC(=O)O)c2C#N)cc(OC)c1OC	2	1	-31	8	-29*	-2
CCCCNC(=O)O[C@H]1C[C@@H]2CCN3C(=O)CCC[C@H]([C@H]1Cc1ccccc1)[C@H]23	.	-1	56*	-1	4	1
CO[C@H]1CN(C)C(=O)c2ccc(NC(=O)C3CCOCC3)cc2OC[C@@H](C)N(C)C[C@H]1C	5[16.7 µM]	-1	-20[16.7 µM]	17	0	-1
O=C(C1=C(c2ccccc2)C(=O)c2ccccc2C1=O)c1ccccc1	.	.	155*	-8	-55	-2
CC(C)C(=O)Nc1ccc(-c2nc3cccnc3o2)cc1	.	-4	-121	13	.	.
N#C/C(=C\Nc1ccc(Cl)cn1)S(=O)(=O)c1ccccn1	.	.	-11	10	16	2
COc1ccc2c(c1)CCc1c(C(=O)NCC(C)C)noc1-2	-25	-14	-243	2	-7	1
COC(=O)N/N=C/c1cn(Cc2ccccc2Cl)c2ccccc12	.	.	22	6	-26*	.
C/C=C/c1ccc([C@H]2[C@@H](CO)N(Cc3cncnc3)C23CN(C(=O)CC2CC2)C3)cc1	.	.	.	12	0	-2
COc1ccccc1-c1ccc(/C=N/O)o1	-2	2	-8	23	-34*	0
CC(C)c1ccc(/C=C2\SC(=S)N(CCC(=O)N3CCCCC3CCO)C2=O)cc1 (centres undefined)	-2	2	56*	-1	-5	-3
COc1cc2nc(N3CCN(c4cc(C)ccc4C)CC3)nc(N)c2cc1OC	-5	1	-4	221*	-61	-2
CCN1CCN(c2c(Cl)cccc2NC(=O)c2ccc([N+](=O)[O-])o2)CC1	5	-7	7	-4	-17*	0
COCCNC(=O)c1ccccc1NC(=O)c1ccccc1N(C)S(=O)(=O)c1ccc(C)cc1	23	0	.	-12	.	.
C=CCn1c(Cc2ccc(OCC)cc2)nnc1SCC(N)=O	-3	-2	77*	2	.	.
COc1ccc(C(=O)NCC(=O)OCC(=O)Nc2ccc(C)c(S(=O)(=O)N(C)C)c2)cc1OC	64	1	7	68*	1	-2
NC(=O)C1CCN(C(=O)CCNS(=O)(=O)c2ccccc2F)CC1	.	-2	.	48*	3	-3
SMILES	miR122 inh	Cneo AK release	Env fusion inh	GSIS activator	rRNA inh HTS	CFTR F508del cor
O=C(C[C@@H]1CC[C@@H]2[C@H](COC[C@H](O)CN2C(=O)Nc2cccc(Cl)c2)O1)N1CCCCC1	-3[16.7 µM]	-7	-14[16.7 µM]	-17	-58	0
Cc1ccc(S(=O)(=O)N2CCN(C(=O)COC(=O)/C=C/c3ccc(C(F)(F)F)cc3)CC2)c(C)c1	8	-2	8	25	-6	-1
Cc1ccc(CNCC(=O)Nc2ccc(C)cc2Br)cc1	-4	.	-56	-5	-34	-1
COc1ccc(S(=O)(=O)NNC(=O)C(=O)NNc2ccccn2)cc1	-3	-1	-10	-5	-31*	1
Cc1ncc(CO)c(/C=N/NC(=S)Nc2ccc(F)cc2)c1O	9	.	13	-8	.	.
COc1ccc(N(CC(=O)NCCSC2CCCCC2)S(=O)(=O)c2ccccc2)c(OC)c1	-1	-5	64*	-39	-11	0
COc1ccc2c3c([nH]c2c1)[C@@H](CO)N(Cc1ccccc1F)CC31CN(C(=O)C2CCCC2)C1	.	.	.	0	-2	4
CC1(Cc2ccc(F)cc2)C(=O)Nc2c(Cl)ccc(Cl)c21 (centres undefined)	1	-5	22	-25	-65	8.8*
Cc1noc(C)c1NC(=O)N(C)C[C@H]1Oc2ccc(NS(=O)(=O)c3cn(C)cn3)cc2CC(=O)N([C@H](C)CO)C[C@@H]1C	-6[16.7 µM]	2	-8[16.7 µM]	1	3	1
COc1ccc(-c2oc3ccc(-c4cc(OC)c(OC)c(OC)c4)cc3c2C#Cc2ccccn2)cc1	-6	2	34	18	3	8.8*
C=CCc1ccc(OCCCCN2CC(C)CC(C)C2)c(OC)c1 (centres undefined)	3	4	22	-5	-22*	4
C[C@@H]1CN([C@@H](C)CO)C(=O)c2cc(NC(=O)Nc3cccc4ccccc34)ccc2O[C@@H](C)CCCCO[C@@H]1CN(C)Cc1ccc2c(c1)OCO2	3[16.7 µM]	2	0[16.7 µM]	-8	-4	8.8*
Nc1ncncc1-c1ccc(Cl)cc1	-9	2	10	11	-22*	0
O=C(OC1CCOC1=O)c1cc(-c2cccs2)nc2ccccc12 (centres undefined)	-4	-2	10	59*	12	2
CCC(C)Nc1nc2c(c(=O)n(C)c(=O)n2C)n1Cc1ccc(Cl)cc1 (centres undefined)	3	0	3	.	-1	0
